From ChEMBL document CHEMBL1255187, “Structure-based design and synthesis of potent, ethylenediamine-based, mammalian farnesyltransferase inhibitors as anticancer agents” (J Med Chem, 2010)
pIC50: −log10 of the molar value.

Columns and labels:
[1] = biological target: Protein farnesyltransferase (Mus musculus, UniProt Q61239+Q8K2I1); assay: Inhibition of H-Ras farnesylation expressed in mouse NIH3T3 cells; assay type: functional, cell-based
Summary of the method: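 Oncogenic H-Ras-transformed NIH3T3 cells were treated with a range of inhibitor concentrations. Detection used peroxidase-conjugated secondary antibodies and enhanced chemiluminescence. IC50 is the mean of three independent assays ± SD unless stated otherwise.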

[2] = biological target: Geranylgeranyl transferase type 1 (Mus musculus, UniProt Q61239+Q8BUY9); assay: Inhibition of Rap1A geranylgeranylation expressed in mouse NIH3T3 cells; assay type: functional, cell-based
Summary of the method: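 Oncogenic H-Ras-transformed NIH3T3 cells were treated with a range of inhibitor concentrations. […] Detection used peroxidase-conjugated secondary antibodies and enhanced chemiluminescence. IC50 is the mean of three independent assays ± SD unless stated otherwise.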

Homo sapiens = species on record: Homo sapiens; assay: Selectivity ratio of IC50 for human geranylgeranyltransferase-1 to IC50 for human farnesyltransferase
[3] = biological target: Protein farnesyltransferase (Homo sapiens, UniProt P49354+P49356); assay: Inhibition of human farnesyltransferase assessed as incorporation of [3H]FPP into H-Ras-CVLS; assay type: protein-complex assay
Summary of the method: (§1)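 In vitro radiometric assay measuring transfer of [3H]FPP (FTase) or [3H]GGPP (GGTase-I) onto recombinant H-Ras-CVLS or H-Ras-CVLL, respectively.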

[4] = biological target: Geranylgeranyl transferase type I (Homo sapiens, UniProt P49354+P53609); assay: Inhibition of human geranylgeranyltransferase-1 assessed as incorporation of [3H]GGPP into H-Ras-CVLL; assay type: protein-complex assay; summary of the method: as §1

| SMILES | pIC50 [1] | pIC50 [2] | Selectivity ratio (Homo sapiens) | pIC50 [3] | pIC50 [4] |
| --- | --- | --- | --- | --- | --- |
| Cc1cccc(CN(CCN(Cc2cncn2C)c2ccc(C#N)cc2)S(=O)(=O)c2cn(C)cn2)c1 | 6.52 | < 5.00 | 12 | 7.27 | 6.20 |
| C=C(C)CN(CCN(Cc1cncn1C)c1ccc(C#N)cc1)S(=O)(=O)c1cn(C)cn1 | < 5.00 | < 5.00 | 5.3 | 6.94 | 6.22 |
| Cn1cnc(S(=O)(=O)N(CCN(Cc2cncn2C)c2ccc(C#N)cc2)Cc2ccncc2)c1 | < 5.00 | < 5.00 |  | 7.14 | < 5.00 |
| Cn1cnc(S(=O)(=O)N(CCN(Cc2cncn2C)c2ccc(C#N)cc2)Cc2ccco2)c1 | 6.10 | < 5.00 | 15 | 6.06 | 4.87 |
| Cn1cnc(S(=O)(=O)N(CCN(Cc2cnc[nH]2)c2ccccc2)Cc2ccccc2)c1 | < 5.00 | < 5.00 |  |  | < 5.00 |
| Cn1cnc(S(=O)(=O)N(CCN(Cc2cncn2C)c2ccc(C#N)cc2)CC2CCCCC2)c1 | 7.00 | < 5.00 | 8.8 | 7.22 | 6.28 |
| Cc1ccccc1CN(CCN(Cc1cncn1C)c1ccc(C#N)cc1)S(=O)(=O)c1cn(C)cn1 | 6.00 | < 5.00 | 15 | 7.29 | 6.11 |
| Cn1cnc(S(=O)(=O)N(CCN(Cc2cncn2C)c2ccc(C#N)cc2)Cc2ccc(-c3ccccc3)cc2)c1 | 5.30 | < 5.00 | 4.3 | 5.77 | 5.14 |
| Cn1cncc1CN(CCN(Cc1ccccc1)S(=O)(=O)c1cccs1)c1ccc(C#N)cc1 | 6.30 | < 5.00 | 200 | 7.30 | 5.00 |
| Cn1cncc1CN(CCN(Cc1ccccc1)S(=O)(=O)c1ccccc1)c1ccc(C#N)cc1 | 6.52 | < 5.00 | 7.6 | 7.39 | 6.51 |
| Cc1ccc(CN(CCN(Cc2cncn2C)c2ccc(C#N)cc2)S(=O)(=O)c2cn(C)cn2)cc1 | 5.70 | < 5.00 |  | 6.43 | 6.24 |
| Cn1cnc(S(=O)(=O)N(CCN(Cc2cncn2C)c2ccc(C#N)cc2)Cc2ccc(C#N)cc2)c1 | < 5.00 | < 5.00 | 18 | 6.43 | 5.19 |
| Cn1cnc(S(=O)(=O)N(CCN(Cc2cncn2C)c2ccc(C#N)cc2)Cc2ccc(-n3cccc3)cc2)c1 | 5.40 | < 5.00 | 15 | 6.41 | 5.24 |
| Cn1cnc(S(=O)(=O)N(CCN(Cc2cncn2C)c2ccc(C#N)cc2)CC2CCN(C(=O)OC(C)(C)C)CC2)c1 | < 5.70 | < 5.70 | > 2.7 |  | < 5.00 |
| Cn1cnc(S(=O)(=O)N(CCN(Cc2cncn2C)c2ccc(C#N)cc2)Cc2ccoc2)c1 | 6.19 | < 5.00 | 19 | 6.49 | 5.21 |
| Cn1cnc(S(=O)(=O)N(CCN(Cc2cncn2C)c2ccc(C#N)cc2)CC2CCN(c3ncccn3)CC2)c1 | < 5.00 | < 5.00 | > 20 | 6.29 | < 5.00 |
| Cn1cnc(S(=O)(=O)N(CCN(Cc2cncn2C)c2ccc(C#N)cc2)Cc2cccs2)c1 | 6.40 | < 5.00 | 2.6 | 5.64 | 5.23 |
| Cn1cncc1CN(CCN(Cc1ccccc1)S(=O)(=O)c1ccccn1)c1ccc(C#N)cc1 | 7.05 | < 5.00 |  | 7.60 | 6.09 |

| SMILES | pIC50 [1] | pIC50 [2] | Selectivity ratio (Homo sapiens) | pIC50 [3] | pIC50 [4] |
| --- | --- | --- | --- | --- | --- |
| C=CCN(CCN(Cc1cncn1C)c1ccc(C#N)cc1)S(=O)(=O)c1cn(C)cn1 | < 5.00 | < 5.00 | > 14 | 7.27 | < 5.00 |
| Cn1cncc1CN(CCN(CC1CCCCC1)S(=O)(=O)c1ccccn1)c1ccc(C#N)cn1 | 6.54 | 4.72 | 2 | 6.46 | 6.16 |
| Cn1cnc(S(=O)(=O)N(CCN(Cc2cncn2C)c2ccc(C#N)cc2)CC(=O)NC(C)(C)C)c1 | < 5.00 | < 5.00 | > 7.1 | 5.85 | < 5.00 |
| Cn1cncc1CN(CCN(Cc1ccccc1)S(=O)(=O)c1cccc2cccnc12)c1ccc(C#N)cc1 | 6.22 | < 5.00 | 333 | 7.52 | 5.00 |
| Cn1cnc(S(=O)(=O)N(CCN(Cc2cncn2C)c2ccc(C#N)cc2)Cc2ccccc2)c1 | 5.72 | < 5.00 |  |  | 5.57 |
| Cn1cnc(S(=O)(=O)N(CCN(Cc2cncn2C)c2ccc(C#N)cc2)Cc2ccsc2)c1 | 6.40 | < 5.00 | 14 | 7.17 | 6.03 |
| Cn1cnc(S(=O)(=O)N(CCN(Cc2cncn2C)c2ccc(C#N)cc2)CCn2cccc2)c1 | 5.37 | < 5.00 | 17 | 7.52 | 6.29 |
| Cn1cnc(S(=O)(=O)N(CCN(Cc2cnc[nH]2)c2ccc(Br)cc2)Cc2ccccc2)c1 | 5.24 | < 5.00 |  |  |  |
| Cn1cnc(S(=O)(=O)N(CCN(Cc2cncn2C)c2ccc(C#N)cc2)Cc2cccc(-c3ccccc3)c2)c1 | 5.52 | < 5.00 | 2.4 | 6.64 | 6.26 |
| Cn1cnc(S(=O)(=O)N(CCN(Cc2cncn2C)c2ccc(C#N)cc2)CC2CC2)c1 | < 5.00 | < 5.00 | > 17 | 6.23 | < 5.00 |
| Cc1noc(C)c1CN(CCN(Cc1cncn1C)c1ccc(C#N)cc1)S(=O)(=O)c1cn(C)cn1 | < 5.00 | < 5.00 | 2.7 | 6.29 | 5.87 |
| Cc1nc(C)c(CN(CCN(Cc2cncn2C)c2ccc(C#N)cc2)S(=O)(=O)c2cn(C)cn2)s1 | < 5.00 | < 5.00 | > 1.6 | 5.21 | < 5.00 |
| Cn1cncc1CN(CCN(CC1CCCCC1)S(=O)(=O)c1ccccn1)c1ccc(C#N)cc1 | 6.57 | 5.21 | 1.5 | 6.40 | 6.21 |
| Cn1cnc(S(=O)(=O)N(CCN(Cc2cncn2C)c2ccc(Br)cc2)Cc2ccccc2)c1 | 5.80 | < 5.00 | 6.7 |  |  |
| C=C(Br)CN(CCN(Cc1cncn1C)c1ccc(C#N)cc1)S(=O)(=O)c1cn(C)cn1 | 5.24 | < 5.00 | 31 | 6.74 | 5.26 |
| Cn1cnc(S(=O)(=O)N(CCN(Cc2cncn2C)c2ccc(C#N)cc2)Cc2cccc(C#N)c2)c1 | 5.30 | < 5.00 |  | 7.11 |  |
| CCCS(=O)(=O)N(CCN(Cc1cncn1C)c1ccc(C#N)cc1)Cc1ccccc1 | 7.15 | < 5.00 | 85 |  |  |
| Cn1cncc1CN(CCN(CC1CCCCC1)S(=O)(=O)c1ccccn1)c1ccc(C#N)cc1F | 7.05 | 5.57 | 2.1 |  |  |
